Source: PubChem (The Scripps Research Institute Molecular Screening Center)
This is a sample that favours compounds with a hit; in the whole collection about 3.1% have one here.
CHO parental Ca – signal in parental CHO cells, OX1R antagonist counter-screen. parental CHO-K1, ATP-induced calcium, Fluo-8 fluorescence. inhibition, % at 5.6 µM. 330,000 tested, 0.63% active. AID 463079;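 active = inhibition above that plate's mean sample inhibition plus 3 SD, cut at about 26% in these data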
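Material – parental CHO cells · Reagent – ATP stimulus · Compound – single nominal dose of 5.6 µM per compound · Detection – Fluo-8 fluorescence · Read-out basis – percent inhibition of calcium signal · Controls – ATP-challenged DMSO wells low, unchallenged DMSO wells high · Repeats – no replicates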
OX1R antag-1 – OX1R (human) antagonism | O43613 | OX1R-expressing cells, FRET antagonist read-out | inhibition, % at 6.6 µM | 330,000 tested, 1.8% active; in the data active = inhibition mostly above about 38%, no sharp cut-off; inactive = mostly below about 40%
OX1R antag-2 – human HCRTR1 antagonism; inhibition, % at 5 µM; CHO/OX1R cells, Fluo-8 calcium fluorescence, orexin A; O43613; 330,000 tested, 0.43% active; AID 434989;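 active = inhibition above its plate's threshold, mean inhibition of all tested compounds on the plate plus 3 SD, cut at about 37% in these data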
GPR7 antagonist – human neuropeptides B/W receptor 1 antagonism. 290,000 tested, 1.1% active. inhibition, % at 4.4 µM. GPR7-expressing cells, fluorescence antagonist assay. AID 1861; in the data active = inhibition above about 16%, passing the limit was not always enough;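 also: cells stimulated with the agonist NPW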
Target sequence (P48145 whole entry, looked up): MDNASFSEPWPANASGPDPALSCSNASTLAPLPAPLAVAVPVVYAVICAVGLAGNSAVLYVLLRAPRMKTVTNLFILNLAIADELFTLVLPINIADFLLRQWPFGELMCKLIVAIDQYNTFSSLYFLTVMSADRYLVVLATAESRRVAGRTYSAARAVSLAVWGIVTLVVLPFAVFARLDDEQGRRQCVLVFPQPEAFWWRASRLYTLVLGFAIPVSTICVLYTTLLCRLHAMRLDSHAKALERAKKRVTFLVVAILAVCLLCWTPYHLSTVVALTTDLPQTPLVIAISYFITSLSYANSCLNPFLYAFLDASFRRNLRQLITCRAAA
GalR3 antagonist – blocks the human galanin receptor 3; O60755; HEK293 GalR3-CNG cAMP membrane potential fluorescence; galR3 body fused to GalR1 C-terminus; inhibition, % at 3 µM; 360,000 tested, 0.44% active; AID 651719;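 active = inhibition above the screen-wide average plus 3 SD, cut at about 13% in these data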;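 also: forskolin and galanin both at EC90 stimulate the cells; cAMP rise reported by CNG channel membrane potential dye signal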
Target sequence (O60755 1-299 limits assumed): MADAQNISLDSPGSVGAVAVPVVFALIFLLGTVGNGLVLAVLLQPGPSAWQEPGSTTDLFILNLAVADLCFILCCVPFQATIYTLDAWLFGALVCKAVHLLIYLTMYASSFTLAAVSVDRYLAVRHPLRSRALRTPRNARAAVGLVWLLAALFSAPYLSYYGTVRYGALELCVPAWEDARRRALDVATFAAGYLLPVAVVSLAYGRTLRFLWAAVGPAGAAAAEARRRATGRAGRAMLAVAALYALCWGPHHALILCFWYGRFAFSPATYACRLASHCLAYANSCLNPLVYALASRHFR
OX1R HTRF confirm – OX1R (human) antagonism, HTRF confirmed. shares compounds with OX1R antag-1. OX1R-expressing cells, HTRF antagonist assay. inhibition, % at 6.6 µM. 1,800 tested, 49% active. AID 492964; in the data active = inhibition above about 55%;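 also: CHO cells expressing OX1R stimulated with orexin A at about EC80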
CHO-K1 HTRF – signal in parental CHO-K1 cells, OX1R antagonist counter-screen; shares compounds with OX1R antag-1; HTRF counterscreen; AID 493232; 1,800 tested, 48% active; inhibition, % at 6.6 µM; in the data active = inhibition above about 17%
Of the large screens only hits and unclear results are named; the others gave an inactive call (follow-up assays come after a bar, where shown).

COc1cccc(C(=O)N[C@@H](CC(C)C)C(=O)N2CCC[C@H]2C(=O)NCc2ccccc2)c1	none (no result: CHO parental Ca, OX1R antag-1, OX1R antag-2, GPR7 antagonist)
Cc1cnc2cc([N+](=O)[O-])ccc2n1	OX1R antag-1 101 | OX1R HTRF confirm 66 | CHO-K1 HTRF 84
S=c1[nH]nc2nnc3ccccc3n12	OX1R antag-1 85 | OX1R HTRF confirm 88 | CHO-K1 HTRF 79
CCN1C(=O)/C(=C/N(C(C)=O)c2ccccc2)N(c2ccccc2)C1=S	OX1R antag-1 82 | OX1R HTRF confirm inactive | CHO-K1 HTRF inactive
COc1ccc(CNS(=O)(=O)c2ccccc2Br)c(OC)c1	none (no result: CHO parental Ca, OX1R antag-1, OX1R antag-2, GPR7 antagonist)
COCCN(C(=S)Nc1c(C)cccc1C)C(C)c1cccs1 (stereo unspecified)	OX1R antag-1 147 | OX1R HTRF confirm inactive | CHO-K1 HTRF inactive
O=C(O)CC(CC(=O)N1CCN(C(=O)c2ccco2)CC1)c1ccccc1 (stereo unspecified)	none
CC(C)CCCCCCCCc1cccc(O)c1C(=O)O	none (no result: CHO parental Ca, OX1R antag-1, OX1R antag-2, GPR7 antagonist)
Cc1ccc(NC(=S)N2CCN(c3ccccc3F)CC2)c(C)c1	none
O=c1c2ccccc2nc2ccc(N3CCOCC3)nn12	OX1R antag-1 94 | OX1R HTRF confirm inactive | CHO-K1 HTRF 37
COc1cccc(/C=N/NC(=O)C(=O)Nc2ccccc2OC(F)(F)C(F)F)c1O	OX1R antag-1 97 | OX1R HTRF confirm 93 | CHO-K1 HTRF inactive
O=C(Cn1cccc1C(=O)c1ccccc1)NCCC1=CCCCC1	OX1R antag-1 98 | OX1R HTRF confirm inactive | CHO-K1 HTRF inactive
Cn1ccnc1Sc1ccc(C(N)=O)cc1[N+](=O)[O-]	OX1R antag-1 94 | OX1R HTRF confirm inactive | CHO-K1 HTRF 32
CN1C(=O)C(C)(C)c2cc(S(=O)(=O)N3CCCC3C(=O)NCc3ccc(F)cc3)ccc21 (stereo unspecified)	OX1R antag-1 78 | OX1R HTRF confirm inactive | CHO-K1 HTRF inactive
O=C(CSc1nc2ccc([N+](=O)[O-])cc2s1)NC1CCS(=O)(=O)C1 (stereo unspecified)	none
NC(=O)c1ccc(N=C2C(=O)Nc3ccc([N+](=O)[O-])cc32)cc1	OX1R antag-1 84, GalR3 antagonist 13 | OX1R HTRF confirm 64 | CHO-K1 HTRF 72
O=C1C(Cl)=C(NCCN2CCCCC2)C(=O)c2ccccc21	OX1R antag-1 90 (no result: GalR3 antagonist) | OX1R HTRF confirm 68 | CHO-K1 HTRF 71
COc1cccc(OC)c1C(=O)Nc1ccc2c(c1)N(S(=O)(=O)c1cccs1)CCC2	none
Cc1occc1C(=O)N(C)Cc1nc(-c2ccccc2)no1	none
NS(=O)(=O)c1ccc(O)c(NC(=O)c2ccc([N+](=O)[O-])o2)c1	OX1R antag-1 125 | OX1R HTRF confirm inactive | CHO-K1 HTRF 61
Oc1ccc2ccccc2c1N=Nc1ccccn1	OX1R antag-1 86 | OX1R HTRF confirm inactive | CHO-K1 HTRF 29
C=CCNC(=S)N/N=C(\C)c1ccc(-n2ccnc2)cc1	none
NC(=O)CNC(=O)[C@@H]1CC2(CC(c3cccc([N+](=O)[O-])c3)=NO2)CN1C(=O)c1ccccc1 (stereo partly specified)	none
COc1cccc(CNC(=O)[C@H]2CCCN2C(=O)[C@H]2CCCN2C(=O)N2CCOCC2)c1	none (no result: CHO parental Ca, OX1R antag-1, OX1R antag-2, GPR7 antagonist)
CN(CC(=O)NC1CCCCC1)S(=O)(=O)c1cccc2nsnc12	OX1R antag-1 95 | OX1R HTRF confirm 56 | CHO-K1 HTRF 37
Cc1ccc(C2c3[nH]c4ccccc4c3C[C@H]3C(=O)N(c4ccccc4C(=O)NCCCN4CCOCC4)C(=O)N23)cc1 (stereo partly specified)	none
CC(=O)N1C(=O)c2cccc3cccc(c23)C(=O)N1C(C)=O	OX1R antag-1 116 (no result: GalR3 antagonist) | OX1R HTRF confirm inactive | CHO-K1 HTRF 65
O=C(O)CCNc1ccc(NCCC(=O)O)c2c1C(=O)c1ccccc1C2=O	OX1R antag-1 104 | OX1R HTRF confirm 61 | CHO-K1 HTRF 86
C[C@@H](NC(=O)C1(c2ccccc2)CCN(C(=O)OC(C)(C)C)CC1)C(=O)N[C@@H](C(=O)O)c1ccccc1	OX1R antag-1 87 | OX1R HTRF confirm inactive | CHO-K1 HTRF inactive
O=C(/C=C1\NC2(CCCC2)Cc2ccccc21)C(=O)N/N=C/c1ccccc1O	OX1R antag-1 82 | OX1R HTRF confirm inactive | CHO-K1 HTRF inactive
COc1ccc(OC)c(CCNC(=O)c2ccc3c(c2)N(Cc2ccccc2)CCS3)c1	none
CN(CC(=O)Nc1cccc(F)c1)C(=O)c1cn(-c2ccccc2)nc1-c1cccs1	none
CCCNC(=O)C(Cc1ccccc1)NS(=O)(=O)c1cccc2nsnc12 (stereo unspecified)	OX1R antag-1 126 | OX1R HTRF confirm inactive | CHO-K1 HTRF 27
COc1ccccc1Nc1ccncc1[N+](=O)[O-]	none
COc1ccc(CCNC(=O)c2cccs2)cc1OC	none
CC(C)c1nn2c(N)c(/C=C3\C=Nc4ccccc43)c(=O)nc2s1	OX1R antag-1 82 | OX1R HTRF confirm 66 | CHO-K1 HTRF inactive
O=C(O)c1cccc(NC2=C(n3nnc4ccccc43)C(=O)c3ccccc3C2=O)c1	OX1R antag-1 148 | OX1R HTRF confirm 94 | CHO-K1 HTRF 95
O=C1c2ccccc2S(=O)(=O)c2cc(N3CCN(c4ccccc4)CC3)ccc21	none (no result: GPR7 antagonist)
Cc1ccc2nc(-c3ccc(F)cc3)c(Cc3ccsc3)n2c1	none (no result: CHO parental Ca, OX1R antag-1, OX1R antag-2, GPR7 antagonist)
CCN1CCCC1CNC(=O)C1CCCN(S(=O)(=O)c2cccc3nsnc23)C1 (stereo unspecified)	OX1R antag-1 118 | OX1R HTRF confirm inactive | CHO-K1 HTRF 62
COc1cccc(C(=O)NC2CC3CCCC(C2)N3CC(=O)Nc2ccccc2C(F)(F)F)c1 (stereo unspecified)	OX1R antag-1 90 | OX1R HTRF confirm 89 | CHO-K1 HTRF inactive
NC1=NC(=O)/C(=C\c2ccc(O)c([N+](=O)[O-])c2)S1	OX1R antag-1 90 | OX1R HTRF confirm 69 | CHO-K1 HTRF 58
CC(=O)O[C@@H]1C=C[C@@H](C#Cc2ccc(C(C)(C)C)cc2)O[C@@H]1COC(=O)NC(C)C	none (no result: CHO parental Ca, OX1R antag-1, OX1R antag-2, GPR7 antagonist)
COc1ccc(S(=O)(=O)N2CCCN(CC(=O)Nc3ccc4c(c3)OCO4)CC2)cc1	none
CNc1ccc(C(=O)c2ccccc2C(=O)O)cc1[N+](=O)[O-]	OX1R antag-1 80 | OX1R HTRF confirm inactive | CHO-K1 HTRF 36
COc1ccc(Cl)cc1C(=O)CSc1nnnn1C1CCCC1	none
CC(C)c1cc[n+](-c2nc([O-])sc2C=O)cc1	OX1R antag-1 98 | OX1R HTRF confirm inactive | CHO-K1 HTRF 64
CCCCCc1ccc(-c2cn(Cc3ccc(C(=O)c4ccccc4)cc3)nn2)cc1	none
CCC(C)NCCOCCOc1ccc(C)cc1OC (stereo unspecified)	none
O=C(N/N=C/c1ccccc1[N+](=O)[O-])C(=O)N1CCCC1	OX1R antag-1 92 | OX1R HTRF confirm inactive | CHO-K1 HTRF 26
CC(=O)Nc1ccc(NC(=O)CSc2nc3c(=O)n(C)c(=O)n(C)c3n2C)cc1	none (no result: CHO parental Ca, OX1R antag-1, OX1R antag-2, GPR7 antagonist)
CC1CCCN(C2=C(NS(=O)(=O)c3ccc(Cl)cc3)C(=O)c3ccccc3C2=O)C1 (stereo unspecified)	none
